Data as given in ChEMBL document CHEMBL1134770, “Novel, potent, and selective phosphodiesterase 5 inhibitors: synthesis and biological activities of a series of 4-aryl-1-isoquinolinone derivatives” (J Med Chem, 2001).

Assays:
Phosphodiesterase 1 = Phosphodiesterase 1 (Rattus norvegicus, UniProt Q63421+Q9EPR9+Q01066); assay: Inhibitory activity against rat heart Phosphodiesterase 1(PDE1); format: protein assay
[1] = molecular target: Phosphodiesterase 3 (Canis familiaris); assay: Inhibitory activity against canine heart Phosphodiesterase 3 (PDE3)
[2] = molecular target: cGMP-specific 3',5'-cyclic phosphodiesterase (Canis lupus familiaris, UniProt O77746); assay: Inhibitory activity against canine lung Phosphodiesterase 5 (PDE5)
How it was run: (§1)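 Boiled, then snake-venom nucleotidase for 30 min at 37 °C, methanol stop, Dowex separation, scintillation counting. IC50 from log concentration-inhibition curve (≥4 points), mean of ≥2 duplicate experiments.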

[3] = molecular target: T1, cGMP-dependent 3',5'-cyclic phosphodiesterase (Bos taurus, UniProt P14099); assay: Inhibition of bovine adrenal gland Phosphodiesterase 2 (PDE2); how it was run: as §1
T1 sequence (P14099 whole entry): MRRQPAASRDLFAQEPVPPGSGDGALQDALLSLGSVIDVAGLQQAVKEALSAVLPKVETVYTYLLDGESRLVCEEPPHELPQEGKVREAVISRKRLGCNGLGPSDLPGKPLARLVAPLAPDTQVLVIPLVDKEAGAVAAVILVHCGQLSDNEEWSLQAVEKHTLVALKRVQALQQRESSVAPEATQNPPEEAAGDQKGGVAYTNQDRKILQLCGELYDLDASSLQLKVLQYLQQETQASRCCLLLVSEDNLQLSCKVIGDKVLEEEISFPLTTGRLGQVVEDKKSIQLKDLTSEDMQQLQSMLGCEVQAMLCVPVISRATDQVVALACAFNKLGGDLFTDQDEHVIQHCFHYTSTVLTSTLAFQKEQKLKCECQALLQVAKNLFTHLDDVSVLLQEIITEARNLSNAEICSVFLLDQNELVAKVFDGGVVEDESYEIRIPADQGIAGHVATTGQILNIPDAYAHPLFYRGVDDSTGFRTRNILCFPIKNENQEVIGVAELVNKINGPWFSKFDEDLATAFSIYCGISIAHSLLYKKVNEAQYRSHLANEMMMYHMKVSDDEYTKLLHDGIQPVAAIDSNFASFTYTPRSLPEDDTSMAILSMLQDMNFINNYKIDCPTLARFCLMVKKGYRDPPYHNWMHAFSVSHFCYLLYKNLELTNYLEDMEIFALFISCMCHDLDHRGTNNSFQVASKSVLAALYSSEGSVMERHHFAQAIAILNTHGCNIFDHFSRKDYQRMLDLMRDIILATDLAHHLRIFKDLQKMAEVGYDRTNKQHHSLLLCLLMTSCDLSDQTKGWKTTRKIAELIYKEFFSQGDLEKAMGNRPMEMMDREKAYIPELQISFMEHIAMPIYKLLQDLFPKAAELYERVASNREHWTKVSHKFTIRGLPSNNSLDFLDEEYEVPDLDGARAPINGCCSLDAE

[4] = Relaxant effect on isolated rabbit corpus cavernosum; format: functional, tissue-based, Oryctolagus cuniculus; conditions: target entry is the homologue from another species
[5] = molecular target: Phosphodiesterase 4 (Canis familiaris); assay: Inhibition of canine lung Phosphodiesterase 4 (PDE4)

IC50 (Phosphodiesterase 1) [µM] | IC50 [1] [µM] | IC50 [2] [nM] | IC50 [3] [µM] | EC30 [4] [nM] | IC50 [5] [µM] | Compound
> 10 | > 10 | > 10000 |  |  |  | CNc1ccc(-n2c(C(=O)OC)c(-c3cc(OC)c(OC)c(OC)c3)c3cc(OC)c(OC)cc3c2=O)cc1
3.9 | > 10 | 97 |  |  |  | COC(=O)c1c(-c2cc(OC)c(OC)c(OC)c2)c2cc(OC)ccc2c(=O)n1-c1ccc(N)cc1.Cl
2.6 | > 10 | 14 |  |  |  | COC(=O)c1c(-c2cc(OC)c(O)c(OC)c2)c2ccc(OCc3ccccn3)cc2c(=O)n1-c1ccc(N)cc1
> 10 | > 10 | 27 |  |  |  | CCOc1cc2c(-c3cc(OC)c(OC)c(OC)c3)c(C(=O)OC)n(-c3ccc(N)cc3)c(=O)c2cc1OCC.Cl
9.5 | > 10 | 3.1 | > 10 | 12 | 7 | COC(=O)c1c(-c2cc(OC)c(OC)c(OC)c2)c2ccc(OCc3ccncc3)cc2c(=O)n1-c1ccc(N)cc1.Cl.Cl
> 10 | > 10 | 1900 |  |  |  | COc1cc(-c2c(C(=O)O)n(-c3ccc(N)cc3)c(=O)c3cc(OCc4ccccn4)ccc23)cc(OC)c1OC.Cl.Cl
> 10 | > 10 | 5 |  |  |  | COC(=O)c1c(-c2cc(OC)c(OC)c(OC)c2)c2ccc(OCCc3ccccn3)cc2c(=O)n1-c1ccc(N)cc1
> 10 | > 10 | > 10000 |  |  |  | COC(=O)c1c(-c2cc(OC)c(OC)c(OC)c2)c2cc(OC)c(OC)cc2c(=O)n1-c1ccc(N(C)C)cc1.Cl
> 10 |  | 8.5 |  |  |  | COC(=O)c1c(-c2cc(O)c(OC)c(OC)c2)c2ccc(OCc3ccccn3)cc2c(=O)n1-c1ccc(N)cc1.Cl.Cl
2.1 | 8.5 | 230 |  |  |  | COC(=O)c1c(-c2cc(OC)c(OC)c(OC)c2)c2cc(OC)c(OC)cc2c(=O)n1C
0.55 | > 10 | 18 |  |  |  | CCOC(=O)c1c(-c2cc(OC)c(OC)c(OC)c2)c2ccc(OCc3ccccn3)cc2c(=O)n1-c1ccc(N)cc1.Cl.Cl
> 10 | > 10 | > 10000 |  |  |  | COC(=O)c1c(-c2cc(OC)c(OC)c(OC)c2)c2cc(OC)c(OC)cc2c(=O)n1-c1ccc(NC(C)=O)cc1
> 10 | > 10 | 900 |  |  |  | COC(=O)c1nc(O)c2cc(OC)c(OC)cc2c1-c1cc(OC)c(OC)c(OC)c1
0.46 | 8.4 | 0.22 | 2.8 | 44 | 0.75 | COC(=O)c1c(-c2cc(OC)c(Br)c(OC)c2)c2ccc(OCc3ccccn3)cc2c(=O)n1-c1ccc(N)cc1.Cl.Cl
> 10 | > 10 | 26 |  |  |  | COC(=O)c1c(-c2cc(OC)c(OC)c(OC)c2)c2cc(OC)c(OC)cc2c(=O)n1N1CCOCC1

The next lines start with the compound.

Compound | IC50 (Phosphodiesterase 1) [µM] | IC50 [1] [µM] | IC50 [2] [nM] | IC50 [3] [µM] | EC30 [4] [nM] | IC50 [5] [µM]
COC(=O)c1c(-c2cc(OC)c(OC)c(OC)c2)c2ccc(OCc3ccccc3)cc2c(=O)n1-c1ccc(N)cc1.Cl | 2.1 | > 10 | 1.2 | > 10 | 130 | 6.1
COc1cc(-c2c(C(N)=O)n(-c3ccc(N)cc3)c(=O)c3cc(OCc4ccccn4)ccc23)cc(OC)c1OC.Cl.Cl | > 10 | > 10 | 490 |  |  | 
COC(=O)c1c(-c2cc(OC)c(OC)c(OC)c2)c2cc(OC)c(OC)cc2c(=O)n1-c1ccccc1 | > 10 | > 10 | 30 |  |  | 
COc1cc(-c2c(C(=O)N(C)C)n(-c3ccc(N)cc3)c(=O)c3cc(OCc4ccccn4)ccc23)cc(OC)c1OC.Cl.Cl | > 10 | > 10 | 2100 |  |  | 
COC(=O)c1c(-c2cc(OC)c(OC)c(OC)c2)c2cc(OC)c(OC)cc2c(=O)n1-c1cccc(N)c1.Cl | > 10 | > 10 | 250 |  |  | 
COC(=O)c1c(-c2cc(OC)c(OC)c(OC)c2)c2cc(OC)c(OC)cc2c(=O)n1-c1ccc(N)cc1.Cl | > 10 | 4.4 | 21 |  |  | 
COC(=O)c1c(-c2cc(OC)c(OC)c(OC)c2)c2ccc(OC)cc2c(=O)n1-c1ccc(N)cc1.Cl | 1 | > 10 | 20 |  |  | 
COC(=O)c1c(-c2cc(OC)c(OC)c(OC)c2)c2cc(OC)c(OC)cc2c(=O)n1Cc1ccccc1 | 3.1 | > 10 | 380 |  |  | 
COC(=O)c1c(-c2cc(OC)c(C)c(OC)c2)c2ccc(OCc3ccccn3)cc2c(=O)n1-c1ccc(N)cc1.Cl.Cl | 1.1 | > 10 | 0.39 | 3.5 | 37 | 1.7
COC(=O)c1c(-c2cc(OC)c(OC)c(OC)c2)c2ccc(OCc3ccccn3)cc2c(=O)n1-c1ccc(N)cc1.Cl.Cl | 1.3 |  | 1 | > 10 | 7.9 | 
COC(=O)c1c(-c2cc(OC)c(OC)c(OC)c2)c2cc(OC)c(OC)cc2c(=O)n1C1CCCCC1 | > 10 | > 10 | 230 |  |  | 
COC(=O)c1c(-c2cc(OC)c(OC)c(OC)c2)c2cc(OC)c(OC)cc2c(=O)n1C1CCCC1 | > 10 | > 10 | 580 |  |  | 
COC(=O)c1c(-c2cc(OC)c(OC)c(OC)c2)c2ccc(OCc3cccnc3)cc2c(=O)n1-c1ccc(N)cc1.Cl.Cl | 3.9 | > 10 | 1.1 | > 10 | 9.5 | 3.6
COC(=O)c1c(-c2cc(OC)c(OC)c(OC)c2)c2cc(OC)c(OC)cc2c(=O)n1N1CCCCC1 | > 10 | > 10 | 54 |  |  | 
CNC(=O)c1c(-c2cc(OC)c(OC)c(OC)c2)c2ccc(OCc3ccccn3)cc2c(=O)n1-c1ccc(N)cc1.Cl.Cl | > 10 | > 10 | 220 |  |  | 
COC(=O)c1c(-c2cc(OC)c(OC)c(OC)c2)c2cc(OC)c(OC)cc2c(=O)n1-c1ccc(Cl)cc1 | > 10 | > 10 | 170 |  |  | 
CCCc1nn(C)c2c(=O)[nH]c(-c3cc(S(=O)(=O)N4CCN(C)CC4)ccc3OCC)nc12 |  |  |  | > 10 |  | 
COC(=O)c1c(-c2cc(OC)c(OC)c(OC)c2)c2cc(OC)c(OC)cc2c(=O)n1-c1ccc(OC)cc1 | > 10 |  | > 10000 |  |  | 
COC(=O)c1c(-c2cc(OC)c(OC)c(OC)c2)c2cc(OC)c(OC)cc2c(=O)n1-c1ccc(O)cc1 | > 10 | > 10 | 110 |  |  | 
